Data on three molecules can be found in ChEMBL document CHEMBL4152271, “Polypharmacological profile of 1,2-dihydro-2-oxo-pyridine-3-carboxamides in the endocannabinoid system” (Eur J Med Chem, 2018).

Each structure is given as a SMILES string. Some results are limits rather than exact numbers.

Cannabinoid receptor 2, sequence (P34972 whole entry): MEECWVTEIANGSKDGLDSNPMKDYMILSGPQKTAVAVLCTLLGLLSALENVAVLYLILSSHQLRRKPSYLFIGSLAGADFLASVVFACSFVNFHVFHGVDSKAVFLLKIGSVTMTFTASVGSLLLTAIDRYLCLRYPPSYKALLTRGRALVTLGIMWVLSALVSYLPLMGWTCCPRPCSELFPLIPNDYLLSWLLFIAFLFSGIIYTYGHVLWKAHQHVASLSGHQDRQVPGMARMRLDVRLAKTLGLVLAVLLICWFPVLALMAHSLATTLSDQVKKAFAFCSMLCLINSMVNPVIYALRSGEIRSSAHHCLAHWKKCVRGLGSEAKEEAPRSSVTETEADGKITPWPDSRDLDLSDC

The target of one assay is T1, Monoglyceride lipase (Homo sapiens, UniProt Q99685).
T1 sequence (Q99685 whole entry): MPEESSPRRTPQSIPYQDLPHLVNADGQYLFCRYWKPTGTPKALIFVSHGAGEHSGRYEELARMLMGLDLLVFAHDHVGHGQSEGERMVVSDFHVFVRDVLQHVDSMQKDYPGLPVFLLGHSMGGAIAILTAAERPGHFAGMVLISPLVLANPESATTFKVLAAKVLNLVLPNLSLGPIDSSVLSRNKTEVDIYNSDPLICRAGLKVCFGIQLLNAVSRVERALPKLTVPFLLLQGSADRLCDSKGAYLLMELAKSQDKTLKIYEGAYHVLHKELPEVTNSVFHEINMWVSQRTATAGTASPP
Description: Inhibition of MAGL in human U937 cells using 2-OG containing […] as substrate preincubated for 30 mins followed by substrate addition and measured after 15 mins by liquid scintillation spectroscopic method. Format: cell-based. In a few lines:
(§1)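 U937 cell homogenate (100 µg) in 10 mM Tris-HCl, 1 mM EDTA, pH 8, 0.1% fatty acid-free BSA. Compound at 10 µM screening concentration, 30 min at 37 °C. FAAH: 100 nM AEA with 1 nM [³H]AEA tracer. MAGL: 1 µM 2-OG with 1 nM tritiated tracer. Both 15 min at 37 °C, stopped with CHCl₃:MeOH (1:1), aqueous phase counted.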
Turning to `COc1ccc(-c2c(Br)cn(Cc3ccc(F)cc3)c(=O)c2C(=O)NC2CCCCCC2)cc1`, the half-maximal inhibitory concentration (IC50) (commonly the concentration at which inhibition is half-maximal) was more than 10 µM.
On to `COc1ccc(-c2cn(Cc3ccc(F)cc3)c(=O)c(C(=O)NC3CCCCCC3)c2-c2ccccc2)cc1`, for which the IC50 is more than 10 µM.
Molecule `COc1ccc(-c2ccn(Cc3ccc(F)cc3)c(=O)c2C(=O)NC2CCCCCC2)cc1` gave an IC50 of more than 10 µM.

The target in a further assay is Cannabinoid receptor 1 (Homo sapiens, UniProt P21554). Put plainly: Displacement of [3H]-CP55940 from human CB1 receptor expressed in CHO cell membranes after 90 mins. A general note: Loss of bound radioactivity is the signal in a displacement assay; it reports binding, not function.
Cannabinoid receptor 1, sequence (P21554 whole entry): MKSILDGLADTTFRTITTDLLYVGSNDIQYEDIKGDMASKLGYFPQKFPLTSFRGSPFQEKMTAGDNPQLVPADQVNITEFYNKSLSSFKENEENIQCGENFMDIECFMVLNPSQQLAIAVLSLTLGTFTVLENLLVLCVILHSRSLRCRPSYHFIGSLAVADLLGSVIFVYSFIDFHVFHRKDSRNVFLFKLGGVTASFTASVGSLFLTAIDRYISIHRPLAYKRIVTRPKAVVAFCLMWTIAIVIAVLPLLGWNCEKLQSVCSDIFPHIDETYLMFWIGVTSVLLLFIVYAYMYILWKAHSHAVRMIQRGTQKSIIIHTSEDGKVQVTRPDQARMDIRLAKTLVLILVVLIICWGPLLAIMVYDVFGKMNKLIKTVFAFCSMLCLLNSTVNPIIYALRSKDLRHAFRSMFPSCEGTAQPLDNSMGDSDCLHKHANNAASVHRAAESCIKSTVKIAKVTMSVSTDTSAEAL
As to `COc1ccc(-c2c(Br)cn(Cc3ccc(F)cc3)c(=O)c2C(=O)NC2CCCCCC2)cc1`, the Ki (usually the dissociation constant of the complex between target and ligand, obtained from inhibition or displacement) was more than 10 µM.
Still for that read-out and setting: to `COc1ccc(-c2cn(Cc3ccc(F)cc3)c(=O)c(C(=O)NC3CCCCCC3)c2-c2ccccc2)cc1` belongs more than 10 µM; to `COc1ccc(-c2ccn(Cc3ccc(F)cc3)c(=O)c2C(=O)NC2CCCCCC2)cc1`, more than 10 µM.

The next assay deals with Cannabinoid receptor 2 (Homo sapiens, UniProt P34972). Description: Displacement of [3H]-CP55940 from human CB2 receptor expressed in CHO cell membranes after 90 mins. The procedure, abridged:
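Membranes expressing hCB1 or hCB2 (stably transfected CHO) in 50 mM Tris-HCl, 2.5 mM EDTA, 5 mM MgCl₂, 0.5% fatty acid-free BSA, pH 7.4. Nonspecific binding with 10 µM […]. GF/B filtration, radioactivity counted, Ki derived. Mean ± SD, at least 3 experiments in triplicate.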
With `COc1ccc(-c2c(Br)cn(Cc3ccc(F)cc3)c(=O)c2C(=O)NC2CCCCCC2)cc1`, the Ki was more than 10 µM.
`COc1ccc(-c2cn(Cc3ccc(F)cc3)c(=O)c(C(=O)NC3CCCCCC3)c2-c2ccccc2)cc1` showed a Ki of more than 10 µM.
In turn, `COc1ccc(-c2ccn(Cc3ccc(F)cc3)c(=O)c2C(=O)NC2CCCCCC2)cc1` showed a Ki of more than 10 µM.

Another assay is filed under the species Homo sapiens. Put plainly: Selectivity ratio of Ki for human CB1 receptor to Ki for human CB2 receptor. The procedure, abridged:
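Membranes expressing hCB1 or hCB2 (stably transfected CHO) in 50 mM Tris-HCl, 2.5 mM EDTA, 5 mM MgCl₂, 0.5% fatty acid-free BSA, pH 7.4. Incubated with compound and 0.5 nM [³H]CP55,940 for 90 min at 30 °C. Nonspecific binding with 10 µM […]. GF/B filtration, radioactivity counted, Ki derived. Mean ± SD, at least 3 experiments in triplicate.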
`COc1ccc(-c2c(Br)cn(Cc3ccc(F)cc3)c(=O)c2C(=O)NC2CCCCCC2)cc1`: the Ratio Ki fell in the range of 2 to 54.
Take `COc1ccc(-c2cn(Cc3ccc(F)cc3)c(=O)c(C(=O)NC3CCCCCC3)c2-c2ccccc2)cc1`: the Ratio Ki is 2 to 54.
For `COc1ccc(-c2ccn(Cc3ccc(F)cc3)c(=O)c2C(=O)NC2CCCCCC2)cc1`, the Ratio Ki lay within 2 to 54.

The next assay deals with T2, Fatty-acid amide hydrolase 1 (Homo sapiens, UniProt O00519).
T2 sequence (O00519 whole entry): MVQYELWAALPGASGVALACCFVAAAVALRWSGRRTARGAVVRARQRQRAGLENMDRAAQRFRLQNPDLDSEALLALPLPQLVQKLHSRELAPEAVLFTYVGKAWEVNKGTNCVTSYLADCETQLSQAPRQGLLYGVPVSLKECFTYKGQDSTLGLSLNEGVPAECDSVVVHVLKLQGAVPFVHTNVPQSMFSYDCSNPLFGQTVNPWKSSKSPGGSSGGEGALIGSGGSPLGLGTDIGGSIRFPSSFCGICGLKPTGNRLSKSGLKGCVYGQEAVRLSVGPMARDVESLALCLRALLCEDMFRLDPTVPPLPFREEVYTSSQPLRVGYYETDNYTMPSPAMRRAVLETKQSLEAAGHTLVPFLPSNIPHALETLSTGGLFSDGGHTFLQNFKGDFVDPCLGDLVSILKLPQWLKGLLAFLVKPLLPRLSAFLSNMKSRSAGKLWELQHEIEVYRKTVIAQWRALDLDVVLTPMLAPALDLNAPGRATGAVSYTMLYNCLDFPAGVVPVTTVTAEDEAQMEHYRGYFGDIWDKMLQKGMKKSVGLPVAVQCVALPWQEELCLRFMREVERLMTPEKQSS
Put plainly: Inhibition of FAAH in human U937 cells using AEA containing [ethanolamine-1-3H]AEA as substrate preincubated for 30 mins followed by substrate addition and measured after 15 mins by liquid scintillation spectroscopic method. Format: cell-based. In a few lines:
as §1
In turn, `COc1ccc(-c2c(Br)cn(Cc3ccc(F)cc3)c(=O)c2C(=O)NC2CCCCCC2)cc1` gave an IC50 of more than 10 µM.
`COc1ccc(-c2cn(Cc3ccc(F)cc3)c(=O)c(C(=O)NC3CCCCCC3)c2-c2ccccc2)cc1` registered an IC50 of more than 10 µM.
Consider `COc1ccc(-c2ccn(Cc3ccc(F)cc3)c(=O)c2C(=O)NC2CCCCCC2)cc1`, for which the IC50 is more than 10 µM.

In a further assay the target is T3, Monoacylglycerol lipase ABHD6 (Homo sapiens, UniProt Q9BV23).
T3 sequence (Q9BV23 whole entry): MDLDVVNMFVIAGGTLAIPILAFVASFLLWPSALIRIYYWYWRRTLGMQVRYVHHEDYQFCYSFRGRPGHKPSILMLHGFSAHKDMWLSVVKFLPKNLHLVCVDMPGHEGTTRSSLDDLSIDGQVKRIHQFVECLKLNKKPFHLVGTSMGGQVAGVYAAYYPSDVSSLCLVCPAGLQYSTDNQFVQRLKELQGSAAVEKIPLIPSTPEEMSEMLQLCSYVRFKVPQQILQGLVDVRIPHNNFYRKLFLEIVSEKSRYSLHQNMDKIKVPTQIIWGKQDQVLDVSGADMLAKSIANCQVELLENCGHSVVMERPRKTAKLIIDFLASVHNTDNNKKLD
Description: Inhibition of human ABHD6 expressed in HEK293 cells using 2-OG as substrate preincubated for 30 mins followed by substrate addition and measured after 5 mins by liquid scintillation spectroscopic method. Format: cell-based. In a few lines: (§2)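 Homogenate (40 µg) of HEK293 cells stably transfected with hABHD6 or hABHD12, compound preincubated 30 min at 37 °C in […], 0.1% BSA, pH 7.6. DMSO vehicle; WWL70 10 µM or THL 20 µM as positive controls. 10 µM 2-OG added for 5 min at 37 °C, stopped with CHCl₃:MeOH. Aqueous phase counted; no-enzyme blanks and non-transfected HEK293 hydrolysis subtracted.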
In turn, `COc1ccc(-c2c(Br)cn(Cc3ccc(F)cc3)c(=O)c2C(=O)NC2CCCCCC2)cc1` displayed a 50% inhibitory concentration (IC50) of more than 10 µM.
For `COc1ccc(-c2cn(Cc3ccc(F)cc3)c(=O)c(C(=O)NC3CCCCCC3)c2-c2ccccc2)cc1`, the IC50 is more than 10 µM.
In the case of `COc1ccc(-c2ccn(Cc3ccc(F)cc3)c(=O)c2C(=O)NC2CCCCCC2)cc1`, the IC50 was more than 10 µM.

For a further assay, the target named is T4, Lysophosphatidylserine lipase ABHD12 (Homo sapiens, UniProt Q8N2K0).
T4 sequence (Q8N2K0 whole entry): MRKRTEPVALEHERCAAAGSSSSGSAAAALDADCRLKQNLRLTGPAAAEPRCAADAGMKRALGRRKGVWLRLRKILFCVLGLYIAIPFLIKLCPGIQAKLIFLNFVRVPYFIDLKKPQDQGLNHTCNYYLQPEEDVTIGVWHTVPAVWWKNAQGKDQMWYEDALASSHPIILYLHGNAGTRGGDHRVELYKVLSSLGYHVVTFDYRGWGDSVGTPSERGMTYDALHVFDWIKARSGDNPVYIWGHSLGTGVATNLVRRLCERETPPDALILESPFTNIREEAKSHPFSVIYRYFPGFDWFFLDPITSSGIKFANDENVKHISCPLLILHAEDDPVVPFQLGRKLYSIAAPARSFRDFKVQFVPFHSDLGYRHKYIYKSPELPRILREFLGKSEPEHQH
Description: Inhibition of human ABHD12 expressed in HEK293 cells using 2-OG as substrate preincubated for 30 mins followed by substrate addition and measured after 5 mins by liquid scintillation spectroscopic method. The class given is cell-based. The procedure, abridged: as §2
As for `COc1ccc(-c2c(Br)cn(Cc3ccc(F)cc3)c(=O)c2C(=O)NC2CCCCCC2)cc1`, the IC50 was more than 10 µM.
Still for that read-out and setting: to `COc1ccc(-c2cn(Cc3ccc(F)cc3)c(=O)c(C(=O)NC3CCCCCC3)c2-c2ccccc2)cc1` belongs more than 10 µM; to `COc1ccc(-c2ccn(Cc3ccc(F)cc3)c(=O)c2C(=O)NC2CCCCCC2)cc1`, more than 10 µM.

For a further assay, the system named is U-937. Description: Inhibition of [ethanolamine-1-3H]AEA/unlabeled AEA uptake in human U937 cells preincubated for 15 mins followed by [ethanolamine-1-3H]AEA/unlabeled AEA addition and measured after 15 mins by scintillation counting method. The class given is functional, cell-based. The procedure, abridged: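 Intact U937 cells (0.5x10⁶ per sample) in RPMI, preincubated with compound for 15 min at 37 °C. Then 1 nM [ethanolamine-1-³H]AEA plus unlabeled AEA (final 100 nM) added for 15 min. Stopped by rapid filtration and ice-cold PBS/1% BSA washes, radioactivity counted. At least three experiments in triplicate, mean ± SD.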
In turn, `COc1ccc(-c2c(Br)cn(Cc3ccc(F)cc3)c(=O)c2C(=O)NC2CCCCCC2)cc1` yielded an IC50 of more than 10 µM.
On the same count and under the same terms, to `COc1ccc(-c2cn(Cc3ccc(F)cc3)c(=O)c(C(=O)NC3CCCCCC3)c2-c2ccccc2)cc1` belongs more than 10 µM; to `COc1ccc(-c2ccn(Cc3ccc(F)cc3)c(=O)c2C(=O)NC2CCCCCC2)cc1`, more than 10 µM.
